From publication PMC2938439 (The Journal of Membrane Biology, 2010)
Peptide text beside a SMILES is read from it.

B1: Annexin B12 (protein, UniProt P26256 1-316, looked up)
Annexin-B12: MVVQGTVKPHASFNSREDAETLRKAMKGIGTDEKSITHILATRSNAQRQQIKTDYTTLFGKHLEDELKSELSGNYEAAALALLRKPDEFLAEQLHAAMKGLGTDENALIDILCTQSNAQIHAIKAAFKLLYKEDLEKEIISETSGNFQRLLVSMLQGGRKEDEPVNAAHAAEDAAAIYQAGEGQIGTDESRFNAVLATRSYPQLHQIFHEYSKISNKTILQAIENEFSGDIKNGLLAIVKSVENRFAYFAERLHHAMKGLGTSDKTLIRILVSRSEIDLANIKETFQAMYGKSLYEFIADDCSGDYKDLLLQITGH

How the values were obtained:
[1] = CD spectroscopy, peptide and LUVs in the same cuvette; format: physicochemical; details: for Θ222, same cell: pH 7.0, ~25°C, error est. 10%
In short: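 Lipid dried from chloroform under nitrogen, then under vacuum overnight. It was hydrated in 10 mM potassium phosphate pH 7.0, vortexed, and extruded 10× under nitrogen through two stacked 0.1-μm polycarbonate filters to give LUVs. Peptide and vesicles shared one cuvette, 1-mm path. 10–30 scans, 190–260 nm, ~25°C. A vesicle-only spectrum was subtracted. Ellipticity was converted to per-residue values.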

[2] = CD spectroscopy, two-cuvette experiment; format: physicochemical; details: error est. 10%
In short: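 Two-cuvette setup: test peptide solution in cell 1 and POPC LUV suspensions in cell 2, in the light path together. LUVs were extruded through 0.1-μm filters in 10 mM potassium phosphate pH 7.0. Peptide concentration was set by UV absorbance (tyrosine ε274nm 1,440 M−1 cm−1). 10–30 scans, 190–260 nm, 1-mm path, ~25°C. Ellipticity was expressed per residue.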

[3] = monomolecular, ref Scholtz et al. [1991]; cited from earlier work
[4] = CD of Annexin B12 in solution and bound to LUVs; format: physicochemical; details: bound to LUVs in the presence of Ca^2+

Molecule | molar ellipticity of the peptide ([1]; 25°C, buffer with LUVs up to 7 mM, 40 μM peptide) | Θ222, same cell ([1]; +0.25 mM POPC LUVs in same cuvette, 40 μM peptide) | Θ222, same cell ([1]; +3 mM POPC LUVs in same cuvette, 40 μM peptide) | Θ222, same cell ([1]; +5 mM POPC LUVs in same cuvette, 40 μM peptide) | Θ222, same cell ([1]; +7 mM POPC LUVs in same cuvette, 40 μM peptide) | binding to POPC vesicles ([1]; same-cuvette versus two-cuvette CD spectra, LUVs up to 7 mM) | Θ222, two cells ([2]; +3 mM POPC LUVs in separate cuvette, peptide in buffer (40 μM)) | Θ222, two cells ([2]; +5 mM POPC LUVs in separate cuvette, peptide in buffer (40 μM)) | Θ222, two cells ([2]; +7 mM POPC LUVs in separate cuvette, peptide in buffer (40 μM)) | Θ222, two cells ([2]; no lipid, peptide in buffer (40 μM) in cell 1, ~25°C) | α-helical content in buffer [3] | CD spectrum, aqueous versus LUV-associated [4]
CC(=O)N[C@@H](Cc1ccc(O)cc1)C(=O)N[C@@H](C)C(=O)N[C@@H](CCC(=O)O)C(=O)N[C@@H](C)C(=O)N[C@@H](C)C(=O)N[C@@H](CCCCN)C(=O)N[C@@H](C)C(=O)N[C@@H](C)C(=O)N[C@@H](CCC(=O)O)C(=O)N[C@@H](C)C(=O)N[C@@H](C)C(=O)N[C@@H](CCCCN)C(=O)N[C@@H](C)C(=O)N[C@@H](C)C(=O)N[C@@H](CCC(=O)O)C(=O)N[C@@H](C)C(=O)N[C@@H](C)C(=O)N[C@@H](CCCCN)C(=O)N[C@@H](C)C(=O)N[C@@H](C)C(=O)N[C@@H](CCC(=O)O)C(=O)N[C@@H](C)C(=O)N[C@@H](C)C(=O)N[C@@H](CCCCN)C(=O)N[C@@H](C)C(=O)N[C@@H](Cc1ccccc1)C(N)=O [Ac-Y(AEAAKA)4F-NH2] (Ac-YAEAAKAAEAAKAAEAAKAAEAAKAF-NH2) | −20(±0.5) × 10^3 deg cm^2 dmol^−1 | −20,100 deg cm^2 dmol^−1 | −19,800 deg cm^2 dmol^−1 | −19,700 deg cm^2 dmol^−1 | −19,700 deg cm^2 dmol^−1 | does not bind to POPC vesicles | −20,100 deg cm^2 dmol^−1 | −20,100 deg cm^2 dmol^−1 | −19,900 deg cm^2 dmol^−1 | −20,300 deg cm^2 dmol^−1 | ~ 60% | 
B1 |  |  |  |  |  |  |  |  |  |  |  | essentially the same CD spectrum
